From ChEMBL document CHEMBL1140608 (J Med Chem, 2007)

Tests used:
[1] = target: T1, ATP-dependent translocase ABCB1 (Homo sapiens, UniProt P08183); assay: Inhibition of human Pgp in anthracycline-resistant K562 cells assessed as drug level causing maximal increase in nuclear concentration of pirarubicin relative to control; format: cell-based
How it was run: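 Anthracycline-resistant erythroleukemia K562 cells were incubated with pirarubicin, and its uptake was followed by continuous spectrofluorometry (λex 480 nm, λem 590 nm). R is the fractional increase in nuclear pirarubicin with inhibitor: 0 without inhibitor, 1 when it equals sensitive cells. Rmax is the maximal achievable increase. [I]0.5 is the inhibitor concentration giving R = 0.5.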

[2] = target: T1, ATP-dependent translocase ABCB1; assay: Inhibition of human Pgp in anthracycline-resistant K562 cells assessed as drug level causing half maximal increase in nuclear concentration of pirarubicin; format: cell-based; conditions: read-out: Activity

T1 sequence (P08183 whole entry): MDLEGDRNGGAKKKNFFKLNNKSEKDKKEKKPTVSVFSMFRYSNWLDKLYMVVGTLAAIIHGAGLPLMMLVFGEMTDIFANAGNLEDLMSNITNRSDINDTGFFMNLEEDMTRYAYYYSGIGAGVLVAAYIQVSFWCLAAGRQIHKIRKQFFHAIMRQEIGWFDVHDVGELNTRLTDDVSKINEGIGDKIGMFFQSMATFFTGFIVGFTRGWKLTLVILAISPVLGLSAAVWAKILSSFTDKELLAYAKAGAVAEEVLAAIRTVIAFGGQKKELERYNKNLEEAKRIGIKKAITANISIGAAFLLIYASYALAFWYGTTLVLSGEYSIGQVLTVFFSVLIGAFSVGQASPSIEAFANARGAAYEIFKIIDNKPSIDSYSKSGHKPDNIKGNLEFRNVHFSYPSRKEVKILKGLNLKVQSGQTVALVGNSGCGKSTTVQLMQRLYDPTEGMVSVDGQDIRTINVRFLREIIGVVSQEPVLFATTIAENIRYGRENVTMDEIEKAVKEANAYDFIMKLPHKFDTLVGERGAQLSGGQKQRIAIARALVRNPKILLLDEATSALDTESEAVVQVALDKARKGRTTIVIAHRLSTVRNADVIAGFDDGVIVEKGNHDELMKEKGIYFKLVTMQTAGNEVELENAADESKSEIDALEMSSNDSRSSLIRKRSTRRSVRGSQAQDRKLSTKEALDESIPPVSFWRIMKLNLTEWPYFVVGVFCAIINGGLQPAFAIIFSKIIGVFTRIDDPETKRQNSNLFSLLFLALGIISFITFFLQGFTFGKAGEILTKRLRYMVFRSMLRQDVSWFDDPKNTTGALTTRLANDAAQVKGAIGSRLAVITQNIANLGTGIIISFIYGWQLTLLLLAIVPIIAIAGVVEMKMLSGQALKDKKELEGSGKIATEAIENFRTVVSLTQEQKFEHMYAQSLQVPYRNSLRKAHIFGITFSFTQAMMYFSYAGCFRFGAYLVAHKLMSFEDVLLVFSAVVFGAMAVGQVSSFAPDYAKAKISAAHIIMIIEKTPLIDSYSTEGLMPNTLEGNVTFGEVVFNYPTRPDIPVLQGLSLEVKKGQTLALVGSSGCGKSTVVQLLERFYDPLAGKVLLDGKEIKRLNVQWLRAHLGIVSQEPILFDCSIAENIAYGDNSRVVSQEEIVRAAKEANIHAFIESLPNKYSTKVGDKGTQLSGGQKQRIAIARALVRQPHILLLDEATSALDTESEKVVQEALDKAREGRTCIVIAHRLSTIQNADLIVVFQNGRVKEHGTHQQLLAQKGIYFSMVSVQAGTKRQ

Structure (SMILES): COc1cc(/C=C/C(=O)OCCCN(C)CCCOC(=O)c2cc(OC)c(OC)c(OC)c2)cc(OC)c1OC
- Activity [1]: 0.9
- IC50 [2]: 0.6 µM

Structure (SMILES): COc1cc(C(=O)OCCCN(C)CCCOC(=O)c2c3ccccc3cc3ccccc23)cc(OC)c1OC
- Activity [1]: 0.71
- IC50 [2]: 0.28 µM

Structure (SMILES): COc1cc(/C=C/C(=O)OC2CCC(N(C)C3CCC(OC(=O)c4cc(OC)c(OC)c(OC)c4)CC3)CC2)cc(OC)c1OC (cis isomer)
- Activity [1]: 0.8
- IC50 [2]: 0.03 µM

Structure (SMILES): COc1cc(/C=C/C(=O)OC2CCC(N(C)C3CCC(OC(=O)c4cc(OC)c(OC)c(OC)c4)CC3)CC2)cc(OC)c1OC (mixture of isomers; cis)
- Activity [1]: 0.85
- IC50 [2]: 0.09 µM

Structure (SMILES): COc1cc(C(=O)OC2CCC(N(C)C3CCC(OC(=O)c4c5ccccc5cc5ccccc45)CC3)CC2)cc(OC)c1OC (mixture of isomers; cis)
- Activity [1]: 0.95
- IC50 [2]: 0.3 µM

Structure (SMILES): COc1cc(/C=C/C(=O)OC2CCC(N(C)C3CCC(OC(=O)c4cc(OC)c(OC)c(OC)c4)CC3)CC2)cc(OC)c1OC (mixture of isomers; trans)
- Activity [1]: 0.98
- IC50 [2]: 0.01 µM

Structure (SMILES): COc1cc(C(=O)OC2CCC(N(C)C3CCC(OC(=O)c4c5ccccc5cc5ccccc45)CC3)CC2)cc(OC)c1OC (mixture of isomers; trans)
- Activity [1]: 0.78
- IC50 [2]: 0.16 µM

Structure (SMILES): COc1cc(/C=C/C(=O)OC2CCC(N(C)C3CCC(OC(=O)c4cc(OC)c(OC)c(OC)c4)CC3)CC2)cc(OC)c1OC (stereo in doubt)
- Activity [1]: 0.81
- IC50 [2]: 0.32 µM

Structure (SMILES): COc1cc(C(=O)OC2CCC(N(C)C3CCC(OC(=O)c4c5ccccc5cc5ccccc45)CC3)CC2)cc(OC)c1OC (stereo in doubt)
- Activity [1]: 0.79
- IC50 [2]: 0.18 µM

Structure (SMILES): COc1cc(C(=O)OC2CCC(N(C)C3CCC(OC(=O)c4c5ccccc5cc5ccccc45)CC3)CC2)cc(OC)c1OC (trans isomer)
- Activity [1]: 0.88
- IC50 [2]: 0.3 µM
